Active and inactive are the calls of the source. The calls are words filed in the database; no cut-off is given here.
Assays:
KB-V1 = test: Cytotoxicity against human KB-V1 cells assessed as inhibition of cell proliferation incubated for 72 hrs by MTT assay; type: functional, cell-based; details: KB-V1, 72 h
Outline: (§1)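 Cells were seeded (10000/well for A2780, 5000/well for MES-SA/Dx5 and KB-3-1/V1) and left to attach 12 h, then exposed to compound for 72 h. Medium was removed, and MTT (0.83 mg/mL) was added for 1 h at 37 °C. Cells were lysed in DMSO and absorbance read at 540 nm. Signal was corrected for unstained lysate background, normalized to untreated cells, and IC50 taken from a sigmoidal dose-response fit.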

MES-SA/Dx5 [1] = test: Cytotoxicity against human MES-SA/DX5 cells transfected with mCherry fluorescent protein assessed as inhibition of cell proliferation incubated for 72 hrs by fluorescent assay; type: functional, cell-based
Outline: (§2)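 MES-SA and MES-SA/Dx5 cells were made to stably express mCherry by lentiviral transduction. Cells were seeded at 5000 (96-well) or 2500 (384-well) per well, allowed to attach 24 h, then treated with compound dilutions for 72 h. Viability was read as fluorescence, excitation 585 nm, emission 610 nm.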

MES-SA [2] = test: Cytotoxicity against human MES-SA cells transfected with mCherry fluorescent protein assessed as inhibition of cell proliferation incubated for 72 hrs by fluorescent assay; type: functional, cell-based; outline: as §2
MES-SA/Dx5 [3] = test: Cytotoxicity against human MES-SA/DX5 cells assessed as inhibition of cell proliferation incubated for 72 hrs by MTT assay; type: functional, cell-based; details: MES-SA/Dx5, 72 h; outline: as §1
MES-SA [4] = test: Cytotoxicity against human MES-SA cells assessed as inhibition of cell proliferation incubated for 72 hrs by MTT assay; type: functional, cell-based; outline: as §1
[5] = Cytotoxicity against human A2780adr cells assessed as inhibition of cell proliferation incubated for 72 hrs by MTT assay; type: functional, cell-based; details: A2780 ADR; outline: as §1
A2780 = test: Cytotoxicity against human A2780 cells assessed as inhibition of cell proliferation incubated for 72 hrs by MTT assay; type: functional, cell-based; details: A2780, 72 h; outline: as §1
KB 3-1 = test: Cytotoxicity against human KB-3-1 cells assessed as inhibition of cell proliferation incubated for 72 hrs by MTT assay; type: functional, cell-based; details: KB 3-1, 72 h; outline: as §1
[6] = Selectivity ratio of IC50 for human MES-SA cells transfected with mCherry to IC50 for human MES-SA/DX5 cells transfected with mCherry incubated for 72 hrs by fluorescent assay; type: functional
[7] = Selectivity ratio of IC50 for human MES-SA cells to IC50 for human MES-SA/DX5 cells incubated for 72 hrs by MTT assay; type: functional
Outline: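 The selectivity ratio is the IC50 in P-gp-negative parental cells divided by the IC50 in the P-gp-positive resistant partner.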

MES-SA/Dx5 [8] = test: Cytotoxicity against human MES-SA/DX5 cells transfected with mCherry fluorescent protein incubated for 72 hrs in presence of efflux pump inhibitor, Tariquidar by fluorescence assay; type: functional, cell-based
Outline: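 The mCherry-expressing cells (lentiviral) were seeded at 5000 or 2500 per well, attached for 24 h, and exposed 72 h to compounds with Tariquidar coadministered. Live-cell signal was fluorescence at 585 nm excitation and 610 nm emission.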

[9] = Homo sapiens, MES-SA/Dx5, 72 h, read-out: IC50
[10] = Homo sapiens, MES-SA/Dx5, 72 h, read-out: pIC50 (converted)
[11] = Homo sapiens, MES-SA, 72 h, read-out: IC50
[12] = Homo sapiens, MES-SA, 72 h, read-out: pIC50 (converted)

SMILES: COc1cc(N/N=C/c2ccccn2)ncn1
- IC50 (KB-V1; read-out: IC50): 2.83 µM
- IC50 (KB-V1; read-out: pIC50 (converted)): 2.82 µM
- IC50 (MES-SA/Dx5 [1]; [9]): 2.71 µM
- IC50 (MES-SA/Dx5 [1]; [10]): 2.57 µM
- IC50 (MES-SA [2]; [11]): 2.45 µM
- IC50 (MES-SA [2]; [12]): 2.34 µM
- IC50 (MES-SA/Dx5 [3]; read-out: IC50): 2.49 µM
- IC50 (MES-SA [4]; read-out: IC50): 2.82 µM
- IC50 ([5]; read-out: IC50): 1.95 µM
- IC50 ([5]; read-out: pIC50 (converted)): 1.95 µM
- IC50 (A2780; read-out: IC50): 1.73 µM
- IC50 (A2780; read-out: pIC50 (converted)): 1.74 µM
- IC50 (KB 3-1; read-out: IC50): 1.95 µM
- IC50 (KB 3-1; read-out: pIC50 (converted)): 1.91 µM

SMILES: C/C(=N\Nc1nc2ccccc2s1)c1ccccc1N
- IC50 (MES-SA/Dx5 [1]; [9]): 19 µM
- IC50 (MES-SA [2]; [11]): 46.2 µM
- IC50 (MES-SA/Dx5 [3]; read-out: IC50): 28 µM
- IC50 (MES-SA/Dx5 [3]; read-out: pIC50 (converted)): 27.5 µM
- IC50 (MES-SA [4]; read-out: IC50): 45.6 µM
- IC50 (MES-SA [4]; read-out: pIC50 (converted)): 44.7 µM
- Ratio IC50 [6]: 2.41
- Ratio IC50 [7]: 1.64

SMILES: Oc1ccccc1/C=N/NC(=S)Nc1cccc(C(F)(F)F)c1
- IC50 (MES-SA/Dx5 [1]; [9]): 4.08 µM
- IC50 (MES-SA [2]; [11]): 5.07 µM

SMILES: COc1ccccc1/C=N/Nc1nc2ccccc2s1
- pIC50 (MES-SA/Dx5 [1]): inactive
- IC50 (MES-SA/Dx5 [1]; mes-sa/dx5): Not Active
- pIC50 (MES-SA [2]): inactive
- IC50 (MES-SA [2]; mes-sa): Not Active

SMILES: C/C(=N\NC(=S)Nc1cccc(C(F)(F)F)c1)c1ccccn1
- IC50 (MES-SA/Dx5 [1]; [9]): 11.7 µM
- IC50 (MES-SA/Dx5 [1]; [10]): 11.7 µM
- IC50 (MES-SA [2]; [11]): 9.59 µM
- IC50 (MES-SA [2]; [12]): 9.55 µM

SMILES: COc1ccc(O)c(/C(C)=N/Nc2nc3ccccc3s2)c1
- IC50 (MES-SA/Dx5 [1]; [9]): 15.4 µM
- IC50 (MES-SA/Dx5 [1]; [10]): 14.1 µM
- IC50 (MES-SA [2]; [11]): 50.7 µM
- IC50 (MES-SA [2]; [12]): 50.1 µM
- Activity (MES-SA/Dx5 [8]): Active
- Ratio IC50 [6]: 4.71

SMILES: CCc1ccc(/C=N/Nc2nc3ccccc3s2)nc1
- IC50 (KB-V1; read-out: IC50): 1.14 µM
- IC50 (KB-V1; read-out: pIC50 (converted)): 1.15 µM
- IC50 (MES-SA/Dx5 [1]; [9]): 3.83 µM
- IC50 (MES-SA/Dx5 [1]; [10]): 3.55 µM
- IC50 (MES-SA [2]; [11]): 4.26 µM
- IC50 (MES-SA [2]; [12]): 4.27 µM
- IC50 (MES-SA/Dx5 [3]; read-out: IC50): 1.85 µM
- IC50 (MES-SA/Dx5 [3]; read-out: pIC50 (converted)): 1.86 µM
- IC50 (MES-SA [4]; read-out: IC50): 3.24 µM
- IC50 (MES-SA [4]; read-out: pIC50 (converted)): 3.16 µM
- IC50 ([5]; read-out: IC50): 0.62 µM
- IC50 ([5]; read-out: pIC50 (converted)): 0.589 µM
- Ratio IC50 [7]: 1.68
- IC50 (A2780; read-out: IC50): 0.81 µM
- IC50 (A2780; read-out: pIC50 (converted)): 0.813 µM
- IC50 (KB 3-1; read-out: IC50): 0.61 µM
- IC50 (KB 3-1; read-out: pIC50 (converted)): 0.933 µM

SMILES: C/C(=N\NC(=S)Nc1ccccc1)c1ccccn1
- pIC50 (MES-SA/Dx5 [1]): inactive
- pIC50 (MES-SA [2]): inactive

SMILES: COc1ccc(NC(=S)N/N=C/c2ccccc2O)cc1
- IC50 (KB-V1; read-out: IC50): 4.87 µM
- IC50 (KB-V1; read-out: pIC50 (converted)): 5.01 µM
- IC50 (MES-SA/Dx5 [1]; [9]): 1.85 µM
- IC50 (MES-SA [2]; [11]): 2.67 µM
- IC50 (MES-SA/Dx5 [3]; read-out: IC50): 3.5 µM
- IC50 (MES-SA/Dx5 [3]; read-out: pIC50 (converted)): 3.47 µM
- IC50 (MES-SA [4]; read-out: IC50): 3.91 µM
- IC50 (MES-SA [4]; read-out: pIC50 (converted)): 3.8 µM
- IC50 ([5]; read-out: IC50): 6.95 µM
- IC50 ([5]; read-out: pIC50 (converted)): 6.92 µM
- IC50 (A2780; read-out: IC50): 5.47 µM
- IC50 (A2780; read-out: pIC50 (converted)): 5.37 µM
- IC50 (KB 3-1; read-out: IC50): 5.02 µM
- IC50 (KB 3-1; read-out: pIC50 (converted)): 5.01 µM

SMILES: O=[N+]([O-])c1ccc(O)c(/C=N/NC(=S)Nc2ccccc2C(F)(F)F)c1
- IC50 (MES-SA/Dx5 [1]; [9]): 13.9 µM
- IC50 (MES-SA [2]; [11]): 21.1 µM

SMILES: C(=N\Nc1nc2ccccc2s1)/c1ccccn1
- IC50 (KB-V1; read-out: IC50): 0.84 µM
- IC50 (KB-V1; read-out: pIC50 (converted)): 0.813 µM
- IC50 (MES-SA/Dx5 [1]; [9]): 3.36 µM
- IC50 (MES-SA/Dx5 [1]; [10]): 3.09 µM
- IC50 (MES-SA [2]; [11]): 2.7 µM
- IC50 (MES-SA [2]; [12]): 2.69 µM
- IC50 (MES-SA/Dx5 [3]; read-out: IC50): 1.02 µM
- IC50 (MES-SA/Dx5 [3]; read-out: pIC50 (converted)): 1 µM
- IC50 (MES-SA [4]; read-out: IC50): 1.42 µM
- IC50 (MES-SA [4]; read-out: pIC50 (converted)): 1.41 µM
- IC50 ([5]; read-out: IC50): 0.45 µM
- IC50 ([5]; read-out: pIC50 (converted)): 0.447 µM
- Ratio IC50 [7]: 1.41
- IC50 (A2780; read-out: IC50): 0.59 µM
- IC50 (A2780; read-out: pIC50 (converted)): 0.575 µM
- IC50 (KB 3-1; read-out: IC50): 0.65 µM
- IC50 (KB 3-1; read-out: pIC50 (converted)): 0.646 µM

SMILES: FC(F)(F)c1cccc(NC(=S)N/N=C/c2ccccn2)c1
- IC50 (MES-SA/Dx5 [1]; [9]): 0.72 µM
- IC50 (MES-SA/Dx5 [1]; [10]): 0.692 µM
- IC50 (MES-SA [2]; [11]): 0.85 µM
- IC50 (MES-SA [2]; [12]): 0.832 µM

SMILES: C/C(=N\NC(=S)Nc1cccc(C)c1)c1ccccn1
- IC50 (MES-SA/Dx5 [1]; [9]): 0.063 µM
- IC50 (MES-SA/Dx5 [1]; [10]): 0.0617 µM
- IC50 (MES-SA [2]; [11]): 0.032 µM
- IC50 (MES-SA [2]; [12]): 0.0316 µM

SMILES: Cc1ccc(O)c(/C=N/Nc2nc3ccccc3s2)c1
- IC50 (MES-SA/Dx5 [1]; [9]): 15.6 µM
- IC50 (MES-SA/Dx5 [1]; [10]): 13.8 µM
- IC50 (MES-SA [2]; [11]): 89.1 µM
- IC50 (MES-SA [2]; [12]): 85.1 µM
- Activity (MES-SA/Dx5 [8]): Active
- Ratio IC50 [6]: 5.65

SMILES: C/C(=N\Nc1ccccn1)c1ccc2ccccc2n1
- IC50 (MES-SA/Dx5 [1]; [9]): 0.38 µM
- IC50 (MES-SA/Dx5 [1]; [10]): 0.347 µM
- IC50 (MES-SA [2]; [11]): 0.48 µM
- IC50 (MES-SA [2]; [12]): 0.479 µM

SMILES: C(=N\Nc1ccccn1)/c1ccc2ccccc2n1
- IC50 (MES-SA/Dx5 [1]; [9]): 0.43 µM
- IC50 (MES-SA/Dx5 [1]; [10]): 0.427 µM
- IC50 (MES-SA [2]; [11]): 0.82 µM
- IC50 (MES-SA [2]; [12]): 0.776 µM

SMILES: S=C(N/N=C/c1ccccn1)Nc1ccccc1
- IC50 (MES-SA/Dx5 [1]; [9]): 0.58 µM
- IC50 (MES-SA/Dx5 [1]; [10]): 0.562 µM
- IC50 (MES-SA [2]; [11]): 0.72 µM
- IC50 (MES-SA [2]; [12]): 0.692 µM

SMILES: C/C(=N\Nc1ccccn1)c1ccccn1
- IC50 (MES-SA/Dx5 [1]; [9]): 0.059 µM
- IC50 (MES-SA/Dx5 [1]; [10]): 0.0589 µM
- IC50 (MES-SA [2]; [11]): 0.102 µM
- IC50 (MES-SA [2]; [12]): 0.0776 µM
